Results on twelve molecules are retold here after article PMC4828293 (Bioorganic & medicinal chemistry, 2015).

One test concerns tubulin. Nature of the test: Inhibition of [3H]colchicine binding to tubulin. Particulars: 1 μM inhibitor; 1.0 μM tubulin, 5.0 μM [3H]colchicine.
The test system of another test is SK-OV-3 (ovarian). The experiment in a line: SRB cytotoxicity assay, SK-OV-3. Particulars: SK-OV-3, 48 h, read-out: GI50 (μM) SRB assay SK-OV-3. The format is cell-based, human. In short, it runs like this: (§1)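 Serial dilutions of the test compound were added to the cells for 48 h. Cells were then fixed with trichloroacetic acid, washed, dried and stained with sulforhodamine B. The dye was solubilised and read at 540 nm, normalised to 630 nm.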
On the technique in general: The SRB assay estimates cell density from bound dye.

Another test concerns NCI-H460 (lung). Nature of the test: SRB cytotoxicity assay, NCI-H460. Particulars: NCI-H460, 48 h, read-out: GI50 (μM) SRB assay NCI-H460. Type of test: cell-based, human. In short, it runs like this:
as §1

Another test concerns DU-145 (prostate). The experiment in a line: SRB cytotoxicity assay, DU-145. Type of test: cell-based, human. Particulars: DU-145, 48 h, read-out: GI50 (μM) SRB assay DU-145. The procedure, abridged: as §1

Like-named read-outs stand apart in the source and are kept apart here.

As usually defined, the GI50 is the concentration giving 50% growth inhibition. Turning to `COc1ccc(/C=C\c2cc(OC)c(OC)c(OC)c2)cc1O` [CA4, combretastatin A-4, reference compound], the “% Inhibition of colchicine binding ± SD” value in the test on tubulin is listed as 84 ± 3%. Moreover, the figures for the GI50 in the test with SK-OV-3 (ovarian) (Homo sapiens), in the test on NCI-H460 (lung) (Homo sapiens) and in the test on DU-145 (prostate) (Homo sapiens) were 0.00455 µM, 0.00223 µM and 0.00327 µM, respectively.

`COc1ccc2c(c1OC)CCCC=C2c1ccccc1` [Compound 28, 3,4-Dimethoxy-9-phenyl-6,7-dihydro-5H-benzo[7]annulene]: the figures for the GI50 with SK-OV-3 (ovarian) (Homo sapiens), in the test on NCI-H460 (lung) (Homo sapiens) and in the test on DU-145 (prostate) (Homo sapiens) were 32.7 µM, 37.5 µM and 89.3 µM, respectively.

As to `CCCc1c(OC)ccc2c1CCCC=C2c1cc(OC)c(OC)c(OC)c1` [Compound 32, 3-Methoxy-4-propyl-9-(3′,4′,5′-trimethoxyphenyl)-6,7-dihydro-5H-benzo[7]annulene], the figures for the concentration for 50% growth inhibition (GI50) in the test with SK-OV-3 (ovarian) (Homo sapiens), in the test on NCI-H460 (lung) (Homo sapiens) and in the test with DU-145 (prostate) (Homo sapiens) were 2.96 µM, 3.32 µM and 6.03 µM, respectively.

Take `COc1ccc2c(c1OC)CCCC=C2c1cc(C(F)(F)F)cc(C(F)(F)F)c1` [Compound 34, 9-(3′,5′-Bis(trifluoromethyl)phenyl)-3,4-dimethoxy-6,7-dihydro-5H-benzo[7]annulene]: the values for the GI50 in the test on SK-OV-3 (ovarian) (Homo sapiens), in the test on NCI-H460 (lung) (Homo sapiens) and in the test on DU-145 (prostate) (Homo sapiens) were 31.1 µM, 25.5 µM and 52.1 µM, respectively.

With `COc1ccc(C2=CCCCc3c2ccc(OC)c3OC)cc1` [Compound 36, 3,4-Dimethoxy-9-(4′-methoxyphenyl)-6,7-dihydro-5H-benzo[7]annulene], the figures for the concentration for 50% growth inhibition (GI50) with SK-OV-3 (ovarian) (Homo sapiens), in the test on NCI-H460 (lung) (Homo sapiens) and with DU-145 (prostate) (Homo sapiens) were 20.5 µM, 33.4 µM and 48.3 µM, respectively.

With `COc1ccc(C2=CCCCc3cc(OC)ccc32)cc1` [Compound 37, 3-Methoxy-9-(4′-methoxyphenyl)-6,7-dihydro-5H-benzo[7]annulene], the concentration for 50% growth inhibition (GI50) in the test with SK-OV-3 (ovarian) (Homo sapiens) was determined as 40.7 µM; in the test with NCI-H460 (lung) (Homo sapiens) it was 57.7 µM; in the test on DU-145 (prostate) (Homo sapiens) it was 68.7 µM.

Take `COc1ccc2c(c1OC)CCCC=C2c1ccc(OC)c(OC)c1OC` [Compound 61, 3,4-Dimethoxy-9-(2′,3′,4′-trimethoxyphenyl)-6,7-dihydro-5H-benzo[7]annulene]: the 50% growth inhibitory concentration (GI50) worked out at 6.96 µM in the test on SK-OV-3 (ovarian) (Homo sapiens), 10.5 µM with NCI-H460 (lung) (Homo sapiens) and 26.2 µM in the test with DU-145 (prostate) (Homo sapiens).

Turning to `Oc1ccc2c(c1O)CCCC=C2c1cc(C(F)(F)F)cc(C(F)(F)F)c1` [Compound 66, 9-(3′,5′-Bis(trifluoromethyl)phenyl)-6,7-dihydro-5H-benzo[7]annulene-3,4-diol], the 50% growth inhibitory concentration (GI50) in the test on SK-OV-3 (ovarian) (Homo sapiens) turned out to be 16.8 µM; in the test on NCI-H460 (lung) (Homo sapiens), 25 µM; with DU-145 (prostate) (Homo sapiens), 21.8 µM.

In the case of `COc1ccc(C2=CCCCc3c2ccc(OC)c3O)cc1` [Compound 67, 3-Methoxy-9-(4′-methoxyphenyl)-6,7-dihydro-5H-benzo[7]annulen-4-ol], the results for the GI50 with SK-OV-3 (ovarian) (Homo sapiens), in the test on NCI-H460 (lung) (Homo sapiens) and with DU-145 (prostate) (Homo sapiens) were 18.4 µM, 10.6 µM and 8.59 µM, respectively.

With `COc1cc(C2=CCCCc3c2ccc(O)c3O)cc(OC)c1OC` [Compound 70, 9-(3′,4′,5′-Trimethoxyphenyl)-6,7-dihydro-5H-benzo[7]annulene-3,4-diol], the concentration for 50% growth inhibition (GI50) was 0.346 µM with SK-OV-3 (ovarian) (Homo sapiens), 0.691 µM with NCI-H460 (lung) (Homo sapiens) and 1.53 µM with DU-145 (prostate) (Homo sapiens).

In the case of `COc1ccc2c(c1O)CCCC=C2c1ccc(OC)c(OC)c1OC` [Compound 71, 3-Methoxy-9-(2′,3, ′4′-trimethoxyphenyl)-6,7-dihydro-5H-benzo[7]annulen-4-ol], the concentration for 50% growth inhibition (GI50) in the test on SK-OV-3 (ovarian) (average of n ≥ 3) was found to be 3.53 µM; with NCI-H460 (lung) (average of n ≥ 3), 4.24 µM; with DU-145 (prostate) (average of n ≥ 3), 7.54 µM.

For the molecule `COc1ccc2c(c1OP(=O)(O)O)CCCC=C2c1cc(C(F)(F)F)cc(C(F)(F)F)c1` [Compound 74, 9-(3′,5′-Bis(trifluoromethyl)phenyl)-3-methoxy-6,7-dihydro-5H-benzo[7]annulen-4-yl disodium phosphate], the results for the GI50 in the test with SK-OV-3 (ovarian) (average of n ≥ 3), in the test on NCI-H460 (lung) (average of n ≥ 3) and with DU-145 (prostate) (average of n ≥ 3) were 17.2 µM, 16.3 µM and 17.5 µM, respectively.
